Source: ChEMBL document CHEMBL1133515, “Hydrolytic stability versus ring size in lactams: implications for the development of lactam antibiotics and other serine protease inhibitors” (J Med Chem, 2000)

What was measured:
Format in all cases: ADME
[1] = Compound was evaluated for the second order hydrolysis rate constant
How it was run: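 Amides were reacted with NaOD in D2O under second-order conditions. Concentrations of amide and hydroxide were tracked over reaction time. k2 was taken from the gradient of a plot of the log of the lactam/hydroxide concentration ratio against time, using the second-order rate law with the starting amide and NaOD concentrations.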

[2] = Compound was evaluated for rate of hydrolysis expressed in hours at a pH of 12.; settings: pH 12
How it was run: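 Deuterated phosphate buffer at pH 12 was made from 1 M K2DPO4 in D2O, with pH adjusted using 10 M KOD. Lactams were dissolved in it at 0.10 and 0.50 M. Hydrolysis was followed over time, and a rate constant per hour was derived.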

[3] = Compound was evaluated for rate of hydrolysis expressed in hours at a pH of 7.5; settings: pH 7.5
How it was run: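 Pseudo-first-order hydrolysis was run in 0.33 M phosphate buffer at pH 7.5 in D2O, made by mixing Na2DPO4 and KD2PO4 solutions. The pH was checked potentiometrically. The rate constant was expressed per hour.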

| Compound | k2 [1] [M⁻¹ s⁻¹] | k [2] [h⁻¹] | k [3] [h⁻¹] |
| --- | --- | --- | --- |
| CNC(C)=O | 3.32e-06 |  |  |
| O=C1CCCN1 [2-PYRROLIDONE] | 5.59 |  |  |
| CC1(C)S[C@@H]2[C@H](NC(=O)Cc3ccccc3)C(=O)N2[C@H]1C(=O)[O-].[K+] [PENICILLIN G POTASSIUM] |  | 2.3 | 0.00337 |

Now from value to compound:

| k2 [1] [M⁻¹ s⁻¹] | k [2] [h⁻¹] | k [3] [h⁻¹] | Compound |
| --- | --- | --- | --- |
| 0.000121 | 0.000648 |  | O=C1CCCCN1 |
| 1.36e-07 |  |  | O=C1CCCCCCN1 |
| 2.72e-07 |  |  | O=C1CCCCCCCN1 |
| 0.000237 | 0.00103 |  | O=C1CCN1 |
| 3.21e-06 |  |  | O=C1CCCCCN1 [CAPROLACTAM] |
